From ChEMBL document CHEMBL1629431, “Synthesis and antitumor activity of some 2, 3-disubstituted quinazolin-4(3H)-ones and 4, 6- disubstituted- 1, 2, 3, 4-tetrahydroquinazolin-2H-ones” (2010)

Experiments:
Format in all cases: functional
U-251 = assay: Growth inhibition of human U251 cells at 10 uM after 48 hrs by coulter counter method; conditions: U-251, 48 h, read-out: GI
Outline: (§1)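 Single high-dose NCI 60-cell-line panel screen across nine tumor subpanels. Test solutions (0.2 mL) were added in duplicate to wells holding 1.8 mL of culture at 6 × 10⁴ cells/mL. Controls got PBS and DMSO at identical dilutions. Incubation was 48 h at 37 °C in humidified 5% CO₂. Cells were diluted 10-fold in saline, Coulter-counted and dilution-corrected. Results were expressed as percent growth inhibition versus control.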

786-0 = assay: Growth inhibition of human 786-0 cells at 10 uM after 48 hrs by coulter counter method; conditions: 786-0, 48 h, read-out: GI; outline: as §1
HOP-92 = assay: Growth inhibition of human HOP92 cells at 10 uM after 48 hrs by coulter counter method; conditions: HOP-92, 48 h, read-out: GI; outline: as §1
MCF7 = assay: Growth inhibition of human MCF7 cells at 10 uM after 48 hrs by coulter counter method; conditions: MCF7, 48 h, read-out: GI; outline: as §1
SR = assay: Growth inhibition of human SR cells at 10 uM after 48 hrs by coulter counter method; conditions: read-out: GI; outline: as §1
SK-MEL-28 = assay: Growth inhibition of human SK-MEL-28 cells at 10 uM after 48 hrs by coulter counter method; conditions: SK-MEL-28, 48 h, read-out: GI; outline: as §1
T47D = assay: Growth inhibition of human T47D cells at 10 uM after 48 hrs by coulter counter method; conditions: read-out: GI; outline: as §1
NCI-H522 = assay: Growth inhibition of human NCI-H522 cells at 10 uM after 48 hrs by coulter counter method; conditions: NCI-H522, 48 h, read-out: GI; outline: as §1
SF-268 = assay: Growth inhibition of human SF268 cells at 10 uM after 48 hrs by coulter counter method; conditions: SF-268, 48 h, read-out: GI; outline: as §1
UACC-62 = assay: Growth inhibition of human UACC62 cells at 10 uM after 48 hrs by coulter counter method; conditions: UACC-62, 48 h, read-out: GI; outline: as §1
HL-60(TB) = assay: Growth inhibition of human HL-60(TB) cells at 10 uM after 48 hrs by coulter counter method; conditions: HL-60, 48 h, read-out: GI
Outline: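 Part of the NCI 60-cell-line single-high-dose panel. Cells were seeded at 6 × 10⁴ cells/mL with test solution in duplicate wells, alongside PBS/DMSO controls at identical dilutions. Plates were held 48 h at 37 °C in a humidified 5% CO₂ incubator. Cells were then diluted 10-fold in saline and counted by Coulter counter, with counts corrected for dilution. Results are percent growth of treated cells, reported as GI %.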

IGROV-1 = assay: Growth inhibition of human IGROV1 cells at 10 uM after 48 hrs by coulter counter method; conditions: IGROV-1, 48 h, read-out: GI; outline: as §1
KM12 = assay: Growth inhibition of human KM12 cells at 10 uM after 48 hrs by coulter counter method; conditions: KM12, 48 h, read-out: GI; outline: as §1
SN12C = assay: Growth inhibition of human SN12C cells at 10 uM after 48 hrs by coulter counter method; conditions: read-out: GI; outline: as §1
CCRF-CEM = assay: Growth inhibition of human CCRF-CEM cells at 10 uM after 48 hrs by coulter counter method; conditions: read-out: GI; outline: as §1
OVCAR-4 = assay: Growth inhibition of human OVCAR4 cells at 10 uM after 48 hrs by coulter counter method; conditions: OVCAR-4, 48 h, read-out: GI; outline: as §1
SK-OV-3 = assay: Growth inhibition of human SKOV3 cells at 10 uM after 48 hrs by coulter counter method; conditions: SK-OV-3, 48 h, read-out: GI; outline: as §1
MDA-MB-231 = assay: Growth inhibition of human MDA-MB-231 cells at 10 uM after 48 hrs by coulter counter method; conditions: MDA-MB-231, 48 h, read-out: GI; outline: as §1
MDA-MB-468 = assay: Growth inhibition of human MDA-MB-468 cells at 10 uM after 48 hrs by coulter counter method; conditions: MDA-MB-468, 48 h, read-out: GI; outline: as §1
COLO 205 = assay: Growth inhibition of human COLO205 cells at 10 uM after 48 hrs by coulter counter method; conditions: COLO 205, 48 h, read-out: GI; outline: as §1
M14 = assay: Growth inhibition of human M14 cells at 10 uM after 48 hrs by coulter counter method; conditions: M14, 48 h, read-out: GI; outline: as §1
[1] = Growth inhibition of human Hs 578T cells at 10 uM after 48 hrs by coulter counter method; conditions: read-out: GI; outline: as §1
HCT-116 = assay: Growth inhibition of human HCT116 cells at 10 uM after 48 hrs by coulter counter method; conditions: HCT-116, 48 h, read-out: GI; outline: as §1
OVCAR-8 = assay: Growth inhibition of human OVCAR8 cells at 10 uM after 48 hrs by coulter counter method; conditions: OVCAR-8, 48 h, read-out: GI; outline: as §1
UO-31 = assay: Growth inhibition of human UO31 cells at 10 uM after 48 hrs by coulter counter method; conditions: UO-31, 48 h, read-out: GI; outline: as §1
SF-539 = assay: Growth inhibition of human SF539 cells at 10 uM after 48 hrs by coulter counter method; conditions: SF-539, 48 h, read-out: GI; outline: as §1
A549 = assay: Growth inhibition of human A549 cells at 10 uM after 48 hrs by coulter counter method; conditions: A549, 48 h, read-out: GI; outline: as §1
NCI-H226 = assay: Growth inhibition of human NCI-H226 cells at 10 uM after 48 hrs by coulter counter method; conditions: NCI-H226, 48 h, read-out: GI; outline: as §1
MOLT-4 = assay: Growth inhibition of human MOLT4 cells at 10 uM after 48 hrs by coulter counter method; conditions: MOLT-4, 48 h, read-out: GI; outline: as §1
SNB-75 = assay: Growth inhibition of human SNB75 cells at 10 uM after 48 hrs by coulter counter method; conditions: SNB-75, 48 h, read-out: GI; outline: as §1
SK-MEL-2 = assay: Growth inhibition of human SK-MEL-2 cells at 10 uM after 48 hrs by coulter counter method; conditions: SK-MEL-2, 48 h, read-out: GI; outline: as §1
PC-3 = assay: Growth inhibition of human PC3 cells at 10 uM after 48 hrs by coulter counter method; conditions: PC-3, 48 h, read-out: GI; outline: as §1
NCI-H23 = assay: Growth inhibition of human NCI-H23 cells at 10 uM after 48 hrs by coulter counter method; conditions: NCI-H23, 48 h, read-out: GI; outline: as §1
CAKI-1 = assay: Growth inhibition of human Caki1 cells at 10 uM after 48 hrs by coulter counter method; conditions: CAKI-1, 48 h, read-out: GI; outline: as §1
K562 = assay: Growth inhibition of human K562 cells at 10 uM after 48 hrs by coulter counter method; conditions: K562, 48 h, read-out: GI; outline: as §1

Row | Structure (SMILES) | inhibition of growth at 10 µM (U-251) [%] | inhibition of growth at 10 µM (786-0) [%] | inhibition of growth at 10 µM (MCF7) [%] | inhibition of growth at 10 µM (SR) [%] | inhibition of growth at 10 µM (SK-MEL-28) [%] | inhibition of growth at 10 µM (T47D) [%] | inhibition of growth at 10 µM (NCI-H522) [%] | inhibition of growth at 10 µM (SF-268) [%] | inhibition of growth at 10 µM (UACC-62) [%] | inhibition of growth at 10 µM (HL-60(TB)) [%] | inhibition of growth at 10 µM (IGROV-1) [%] | inhibition of growth at 10 µM (KM12) [%] | inhibition of growth at 10 µM (SN12C) [%] | inhibition of growth at 10 µM (OVCAR-4) [%] | inhibition of growth at 10 µM (SK-OV-3) [%] | inhibition of growth at 10 µM (MDA-MB-231) [%] | inhibition of growth at 10 µM (MDA-MB-468) [%] | inhibition of growth at 10 µM (COLO 205) [%] | inhibition of growth at 10 µM (M14) [%] | inhibition of growth at 10 µM [1] [%] | also measured
1 | COc1ccc(C(=O)CSc2nc3ccccc3c(=O)n2-c2ccc(OC)cc2)cc1 | 30 | 30 | 30 | 34.9 | 30 | 30 | < 30 | 30 | 30 | 43 | 30 | 30 | 30 | 30 | 30 | 30 | 30.8 | 30 | 30 | 30 | inhibition of growth at 10 µM (HOP-92): 30%; inhibition of growth at 10 µM (CCRF-CEM): 70.3%; inhibition of growth at 10 µM (HCT-116): 30%; inhibition of growth at 10 µM (OVCAR-8): 30%; inhibition of growth at 10 µM (UO-31): 30.3%; inhibition of growth at 10 µM (SF-539): 30%; inhibition of growth at 10 µM (A549): 30.8%; inhibition of growth at 10 µM (NCI-H226): 30%; inhibition of growth at 10 µM (MOLT-4): 49.4%; inhibition of growth at 10 µM (SNB-75): 30%; inhibition of growth at 10 µM (SK-MEL-2): 30%; inhibition of growth at 10 µM (PC-3): 30%; inhibition of growth at 10 µM (NCI-H23): 30%
2 | COc1ccc(-n2c(SC)nc3ccccc3c2=O)cc1 | 30 | 30 | 30 | 30 | 30 | 30 | 30 | 30 | 30 | 30 | 30 | 30 | 30 | 30 | 30 | 30 | 30 | 30 | 30 | 30 | inhibition of growth at 10 µM (CAKI-1): 30%; inhibition of growth at 10 µM (K562): 30.1%; inhibition of growth at 10 µM (CCRF-CEM): 30%; inhibition of growth at 10 µM (HCT-116): 30%; inhibition of growth at 10 µM (OVCAR-8): 30%; inhibition of growth at 10 µM (UO-31): 30%; inhibition of growth at 10 µM (SF-539): 30%; inhibition of growth at 10 µM (A549): 30%; inhibition of growth at 10 µM (NCI-H226): 30%; inhibition of growth at 10 µM (MOLT-4): 30%; inhibition of growth at 10 µM (SNB-75): 30%; inhibition of growth at 10 µM (SK-MEL-2): 30%; inhibition of growth at 10 µM (PC-3): 30%; inhibition of growth at 10 µM (NCI-H23): 30%
3 | O=c1c2ccccc2nc(Nc2nnc(-c3ccc(Cl)cc3)s2)n1-c1ccccc1 | 30 | 30 | 30 | 30 | 30 | 30 | 31.9 | 30 | 30 | 30 | 65.9 | 30 | 30 | 30 | 30 | 30 | 30 | 30 | 30 | 30 | inhibition of growth at 10 µM (HOP-92): 30%; inhibition of growth at 10 µM (CAKI-1): 30%; inhibition of growth at 10 µM (K562): 30%; inhibition of growth at 10 µM (CCRF-CEM): 30%; inhibition of growth at 10 µM (HCT-116): 30%; inhibition of growth at 10 µM (OVCAR-8): 30%; inhibition of growth at 10 µM (UO-31): 30%; inhibition of growth at 10 µM (SF-539): 30%; inhibition of growth at 10 µM (A549): 30%; inhibition of growth at 10 µM (NCI-H226): 30%; inhibition of growth at 10 µM (MOLT-4): 30%; inhibition of growth at 10 µM (SNB-75): 30%; inhibition of growth at 10 µM (SK-MEL-2): 30%; inhibition of growth at 10 µM (PC-3): 30%; inhibition of growth at 10 µM (NCI-H23): 30%
4 | COc1ccc(C(=O)CSc2nc3ccccc3c(=O)n2-c2ccc(Cl)cc2)cc1 | 65.1 | 41.3 | 30 | 30 | 37.3 | 30 | < 30 | 48.8 | 42.2 | 30 | 48.9 | 30 | 30 | 53.5 | 44.7 | 40.9 | 35.4 | 48.9 | 38.4 | 30 | inhibition of growth at 10 µM (HCT-116): 30%; inhibition of growth at 10 µM (OVCAR-8): 76.2%; inhibition of growth at 10 µM (UO-31): 37.2%; inhibition of growth at 10 µM (SF-539): 48.6%; inhibition of growth at 10 µM (NCI-H226): 30%; inhibition of growth at 10 µM (MOLT-4): 30%; inhibition of growth at 10 µM (SNB-75): 71.1%; inhibition of growth at 10 µM (SK-MEL-2): 34.2%; inhibition of growth at 10 µM (PC-3): 30%; inhibition of growth at 10 µM (NCI-H23): 30%
5 | CCn1c(SC)nc2ccccc2c1=O | 30 | 30 | 30 | 30 | 30 | 30 | 30 | 30 | 30 | 34.8 | 30 | 30 | 30 | 30 | 30 | 30 | 30 | 30 | 30 | 30 | inhibition of growth at 10 µM (HOP-92): 60.8%; inhibition of growth at 10 µM (CAKI-1): 42.9%; inhibition of growth at 10 µM (K562): 30%; inhibition of growth at 10 µM (CCRF-CEM): 49.5%; inhibition of growth at 10 µM (HCT-116): 30%; inhibition of growth at 10 µM (OVCAR-8): 30%; inhibition of growth at 10 µM (UO-31): 30%; inhibition of growth at 10 µM (SF-539): 30%; inhibition of growth at 10 µM (A549): 30%; inhibition of growth at 10 µM (NCI-H226): 30%; inhibition of growth at 10 µM (MOLT-4): 30%; inhibition of growth at 10 µM (SNB-75): 30%; inhibition of growth at 10 µM (SK-MEL-2): 30%; inhibition of growth at 10 µM (PC-3): 30%; inhibition of growth at 10 µM (NCI-H23): 30%
